# Measurements taken from ChEMBL document CHEMBL1153534, “Design and synthesis of androgen receptor antagonists with bulky side chains for overcoming antiandrogen resistance” (J Med Chem, 2009).
# Calls of active or inactive are those of the source. The rule behind the calls is not given here.
# Columns and labels:
# [1] = target: T1, Progesterone receptor (Homo sapiens) (UniProt P06401); assay: Agonist activity at human PR B-form expressed in human PC3 cells assessed as receptor transactivation at 0.1 uM after 24 hrs by luciferase reporter gene assay; format: functional, cell-based; details: PC-3
# T1 sequence (whole entry): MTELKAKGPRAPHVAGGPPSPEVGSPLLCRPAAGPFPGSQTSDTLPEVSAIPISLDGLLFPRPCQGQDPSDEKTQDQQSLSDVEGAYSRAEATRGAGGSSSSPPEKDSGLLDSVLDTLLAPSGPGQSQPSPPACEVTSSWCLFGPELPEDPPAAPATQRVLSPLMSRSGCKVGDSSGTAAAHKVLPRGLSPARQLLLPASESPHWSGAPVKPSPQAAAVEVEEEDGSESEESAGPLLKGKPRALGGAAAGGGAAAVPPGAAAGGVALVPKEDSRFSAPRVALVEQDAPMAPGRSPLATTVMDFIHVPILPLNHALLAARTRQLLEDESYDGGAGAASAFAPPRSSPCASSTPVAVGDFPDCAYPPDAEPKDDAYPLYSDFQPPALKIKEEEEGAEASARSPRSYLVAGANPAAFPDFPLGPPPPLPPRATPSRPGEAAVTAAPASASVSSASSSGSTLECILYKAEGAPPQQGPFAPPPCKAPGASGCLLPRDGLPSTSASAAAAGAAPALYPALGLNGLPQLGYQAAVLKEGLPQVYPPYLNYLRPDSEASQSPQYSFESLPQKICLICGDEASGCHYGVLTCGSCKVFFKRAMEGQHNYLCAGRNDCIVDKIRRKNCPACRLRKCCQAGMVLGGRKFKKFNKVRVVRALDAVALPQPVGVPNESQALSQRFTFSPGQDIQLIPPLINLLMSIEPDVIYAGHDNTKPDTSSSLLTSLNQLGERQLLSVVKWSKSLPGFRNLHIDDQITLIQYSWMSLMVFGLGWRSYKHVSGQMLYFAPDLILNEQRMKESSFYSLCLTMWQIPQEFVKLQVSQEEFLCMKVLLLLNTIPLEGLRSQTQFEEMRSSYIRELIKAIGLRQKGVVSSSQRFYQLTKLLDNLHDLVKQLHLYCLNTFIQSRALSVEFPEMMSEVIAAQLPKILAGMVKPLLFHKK
# In short: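 PC-3 cells carrying a luciferase reporter for transactivation by the human PR B form. Antagonist mode used 10 nM R5020 as the agonist. Agonist mode ran in the absence of R5020. Luciferase read-out.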
# PC-3 = assay: Antiandrogenic activity in human PC3 cells expressing androgen receptor T877A mutant assessed as inhibition of DHT-induced ARE-dependent transactivation at 1 uM after 24 hrs by luciferase reporter gene assay; format: cell-based
# In short: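 PC-3 cells, which lack endogenous AR, transiently transfected with plasmids expressing human AR (WT, T877A, W741C or H874Y) plus an ARE-driven MMTV-luc reporter. Cells were treated with or without 0.1 nM DHT. Firefly luciferase was standardized to a Renilla control and normalized to the 0.1 nM DHT signal. Mean ± sd.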
smiles,measurement,setting,value
COc1cc(/C=C(\C(=O)/C=C/C2=C(C)CCCC2(C)C)C(=O)/C=C/c2ccc(O)c(OC)c2)ccc1O,Activity,[1],inactive
same,Activity,PC-3,Active
